Activity calls are given as the source filed them. No cut-off for these calls is given here.
Experiments:
[1] = system: RAW264.7; test: Anti-inflammatory activity against LPS-stimulated mouse RAW264.7 cells assessed as reduction in M1 polarization of macrophages at 100 to 500 nM incubated for 48 hrs in presence of LPS by flow cytometry; assay type: functional, cell-based; details: dose 100-500 nM
Outline: (§1)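 RAW 264.7 cells in DMEM with 10% heat-inactivated FBS at 37 °C, 5% CO2, subcultured at 70–80% confluence. Seeded at 1 × 10^6 cells/mL in medium with 1 μg/mL LPS, with compound at final 100 nM or 500 nM. After 48 h, M1 differentiation and TNF-α are read by flow cytometry.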

[2] = system: RAW264.7; test: Anti-inflammatory activity against LPS-stimulated mouse RAW264.7 cells assessed as reduction in TNF-alpha expression of M1 macrophages at 100 to 500 nM incubated for 48 hrs in presence of LPS by flow cytometry; assay type: functional, cell-based; details: dose 100-500 nM; outline: as §1
[3] = system: CD4+ve Th; test: Inhibition of cytokine storm in ConA/1L-12-stimulated C57BL/6 mouse CD4+ T-lymphocytes assessed as reduction in Th1 cell differentiation by measuring proportion of CD4+IFNgamma-negative cells at 500 nM incubated for 48 hrs by flow cytometry (reference value: 31%); assay type: functional; parameters: scale not given: the % may be the effect or the level left
Outline: (§2)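 Splenocytes from C57BL/6 mice after erythrocyte lysis, filtration and counting. Cultured in complete medium with ConA and IL-2 under Th1, Th2 or Th17 differentiation conditions with compound for 48 h. Then PMA, ionomycin and GolgiStop (1:1000) for 4 h. CD4 and intracellular cytokines stained and read by flow cytometry.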

[4] = system: CD4+ve Th; test: Inhibition of cytokine storm in ConA/1L-12-stimulated C57BL/6 mouse CD4+ T-lymphocytes assessed as reduction in Th1 cell differentiation by measuring proportion of CD4+IFNgamma-positive cells at 500 nM incubated for 48 hrs by flow cytometry (reference value: 69%); assay type: functional; parameters: scale not given: the % may be the effect or the level left; outline: as §2
[5] = system: CD4+ve Th; test: Inhibition of cytokine storm in ConA/1L-12-stimulated C57BL/6 mouse CD4+ T-lymphocytes assessed as reduction in Th2 cell differentiation by measuring proportion of CD4+IL4-negative cells at 500 nM incubated for 48 hrs by flow cytometry (reference value: 32.4%); assay type: functional; parameters: scale not given: the % may be the effect or the level left; outline: as §2
[6] = system: CD4+ve Th; test: Inhibition of cytokine storm in ConA/1L-12-stimulated C57BL/6 mouse CD4+ T-lymphocytes assessed as reduction in Th2 cell differentiation by measuring proportion of CD4+IL4-positive cells at 500 nM incubated for 48 hrs by flow cytometry (reference value: 67.6%); assay type: functional; parameters: scale not given: the % may be the effect or the level left; outline: as §2
[7] = system: CD4+ve Th; test: Inhibition of cytokine storm in ConA/1L-12-stimulated C57BL/6 mouse CD4+ T-lymphocytes assessed as reduction in Th17 cell differentiation by measuring proportion of CD4+IL17A-negative cells at 500 nM incubated for 48 hrs by flow cytometry (reference value: 31.6%); assay type: functional; parameters: scale not given: the % may be the effect or the level left; outline: as §2
[8] = system: CD4+ve Th; test: Inhibition of cytokine storm in ConA/1L-12-stimulated C57BL/6 mouse CD4+ T-lymphocytes assessed as reduction in Th17 cell differentiation by measuring proportion of CD4+IL17A-positive cells at 500 nM incubated for 48 hrs by flow cytometry (reference value: 68.4%); assay type: functional; parameters: scale not given: the % may be the effect or the level left; outline: as §2
[9] = system: CD4+ve Th; test: Cytotoxicity against C57BL/6 mouse CD4+ T-lymphocytes at 500 nM measured upto 48 hrs; assay type: toxicity, cell-based; details: 0.5 µM
[10] = system: Mus musculus; test: Anti-inflammatory activity against CLP-induced sepsis C57BL/6J mouse model assessed as proportion of neutrophils at 100 mg/kg by flow cytometry (reference value: 6.6%); assay type: functional
[11] = system: Mus musculus; test: Anti-inflammatory activity against CLP-induced sepsis C57BL/6J mouse model assessed as proportion of M1 macrophages at 100 mg/kg by flow cytometry (reference value: 98.4%); assay type: functional
[12] = Inhibition of cytokine storm in CLP-induced sepsis C57BL/6J mouse model assessed as disruption of Th1 and Th2 cells imbalance by measuring CD4+IFNgamma-negative cells at 100 mg/kg by flow cytometry (reference value: 26.3%); assay type: functional; parameters: scale not given: the % may be the effect or the level left
[13] = Inhibition of cytokine storm in CLP-induced sepsis C57BL/6J mouse model assessed as disruption of Th1 and Th2 cells imbalance by measuring CD4+IFNgamma-positive cells at 100 mg/kg by flow cytometry (reference value: 73.7%); assay type: functional; parameters: scale not given: the % may be the effect or the level left
[14] = Inhibition of cytokine storm in CLP-induced sepsis C57BL/6J mouse model assessed as disruption of Th1 and Th2 cells imbalance by measuring CD4+IL4-negative cells at 100 mg/kg by flow cytometry (reference value: 95.3%); assay type: functional; parameters: scale not given: the % may be the effect or the level left
[15] = Inhibition of cytokine storm in CLP-induced sepsis C57BL/6J mouse model assessed as disruption of Th1 and Th2 cells imbalance by measuring CD4+IL4-positive cells at 100 mg/kg by flow cytometry (reference value: 4.69%); assay type: functional; parameters: scale not given: the % may be the effect or the level left
[16] = Inhibition of cytokine storm in CLP-induced sepsis C57BL/6J mouse model assessed as reduction in Th17 cell differentiation by measuring CD4+IL17A-negative cells at 100 mg/kg by flow cytometry (reference value: 50.2%); assay type: functional; parameters: scale not given: the % may be the effect or the level left
[17] = Inhibition of cytokine storm in CLP-induced sepsis C57BL/6J mouse model assessed as reduction in Th17 cell differentiation by measuring CD4+IL17A-positive cells at 100 mg/kg by flow cytometry (reference value: 49.8%); assay type: functional; parameters: scale not given: the % may be the effect or the level left
[18] = system: Mus musculus; test: Anti-inflammatory activity against CLP-induced sepsis C57BL/6J mouse model assessed as proportion of Foxp3-positive Treg cells at 100 mg/kg by flow cytometry (reference value: 2.08%); assay type: functional
[19] = system: Mus musculus; test: Anti-inflammatory activity against CLP-induced sepsis C57BL/6J mouse model assessed as proportion of Tr1 cells producing IL-10 at 100 mg/kg by flow cytometry (reference value: 24.5%); assay type: functional
[20] = system: Mus musculus; test: Anti-inflammatory activity against CLP-induced sepsis C57BL/6J mouse model assessed as reduction in edema and hepatocyte necrosis at 100 mg/kg by Hematoxylin and eosin staining based analysis; assay type: functional, organism-based
Outline: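 Liver tissue from CLP-septic C57BL/6J male mice (8–10 wk), stained with H&E and examined for edema and hepatocyte necrosis.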

[21] = system: RAW264.7; test: Anti-inflammatory activity against LPS-stimulated mouse RAW264.7 cells assessed as proportion of polarized M1 macrophages at 100 nM incubated for 48 hrs in presence of LPS by flow cytometry (reference value: 90.3%); assay type: functional; outline: as §1
[22] = system: RAW264.7; test: Anti-inflammatory activity against LPS-stimulated mouse RAW264.7 cells assessed as proportion of polarized M1 macrophages at 500 nM incubated for 48 hrs in presence of LPS by flow cytometry (reference value: 90.3%); assay type: functional; outline: as §1
[23] = system: RAW264.7; test: Anti-inflammatory activity against LPS-stimulated mouse RAW264.7 cells assessed as TNF-alpha expression of M1 macrophages at 100 nM incubated for 48 hrs in presence of LPS by flow cytometry (reference value: 82.1%); assay type: functional; outline: as §1
[24] = system: RAW264.7; test: Anti-inflammatory activity against LPS-stimulated mouse RAW264.7 cells assessed as TNF-alpha expression of M1 macrophages at 500 nM incubated for 48 hrs in presence of LPS by flow cytometry (reference value: 82.1%); assay type: functional; outline: as §1
[25] = biological target: T1, Immunity-related GTPase family M protein 1 (Mus musculus) (UniProt Q60766); test: Binding affinity to IRGM in LPS-stimulated mouse RAW264.7 cells at 100 uM preincubated with LPS for 48 hrs followed by incubation with compound for 3 hrs by SILAC-pull down based analysis; assay type: cell-based
T1 sequence (whole entry): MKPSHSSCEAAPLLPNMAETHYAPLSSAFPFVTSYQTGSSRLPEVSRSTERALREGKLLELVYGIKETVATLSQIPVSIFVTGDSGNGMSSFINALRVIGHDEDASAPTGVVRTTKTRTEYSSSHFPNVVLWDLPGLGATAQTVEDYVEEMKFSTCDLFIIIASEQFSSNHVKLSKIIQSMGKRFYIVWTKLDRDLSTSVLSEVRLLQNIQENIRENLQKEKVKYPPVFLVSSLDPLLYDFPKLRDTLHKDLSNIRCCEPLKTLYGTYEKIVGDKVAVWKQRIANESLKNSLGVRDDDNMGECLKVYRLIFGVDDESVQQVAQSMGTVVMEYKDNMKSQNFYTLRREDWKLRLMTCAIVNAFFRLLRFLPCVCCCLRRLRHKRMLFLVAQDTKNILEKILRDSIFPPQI
Outline: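 RAW 264.7 cells were SILAC heavy- or light-labeled and polarized with 1 μg/mL LPS for 48 h. Lysates at 2 mg/mL in PBS: heavy with probe 10 (100 μM), light with 100 μM competitor, 3 h at room temperature. Then 365 nm UV at 4 °C and click with biotin-azide (final 500 μM) and Cu+ (final 1 mM) for 3 h. Acetone precipitation, streptavidin bead capture, SDS-PAGE and MS; Heavy/Light ratios by MaxQuant.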

[26] = biological target: T2, Immunity-related GTPase family M protein (Homo sapiens) (UniProt A1A4Y4); test: Binding affinity to IRGM (unknown origin) by gene ontology analysis
T2 sequence (whole entry): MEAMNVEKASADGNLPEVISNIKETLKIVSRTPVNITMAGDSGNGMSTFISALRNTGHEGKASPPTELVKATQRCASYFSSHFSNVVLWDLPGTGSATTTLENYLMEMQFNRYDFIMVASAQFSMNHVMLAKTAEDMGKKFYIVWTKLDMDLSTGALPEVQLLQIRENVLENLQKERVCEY

[27] = biological target: T1, Immunity-related GTPase family M protein 1 (Mus musculus); test: Binding affinity to IRGM in LPS-stimulated mouse RAW264.7 cells at 100 uM preincubated with LPS for 48 hrs followed by incubation with compound for 3 hrs by immunoblot analysis; assay type: cell-based
Outline: (§3)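 Lysates of LPS-polarized (1 μg/mL, 48 h) RAW 264.7 cells at 2 mg/mL, incubated 3 h at room temperature with 100 μM probe 10 plus competitor at 10–100 μM. Then UV 365 nm crosslinking, click with biotin-azide, streptavidin pull-down, and immunoblotting for IRGM.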

[28] = biological target: T1, Immunity-related GTPase family M protein 1 (Mus musculus); test: Binding affinity to IRGM in LPS-stimulated mouse RAW264.7 cells by competitive pull down based immunoblot analysis; assay type: cell-based; details: dose 10-100 µM, DDE = dose-dependent effect; outline: as §3
[29] = biological target: T2, Immunity-related GTPase family M protein (Homo sapiens); test: Binding affinity to IRGM (unknown origin) assessed as protection of protein from temperature-dependent denaturation at 100 uM by CETSA analysis
[30] = biological target: T2, Immunity-related GTPase family M protein (Homo sapiens); test: Binding affinity to IRGM (unknown origin) assessed as protection of protein from pronase proteolysis by DARTS analysis; details: dose 1-100 µM, DDE = dose-dependent effect
Outline: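 DARTS: samples treated with compound at 1–100 μM, then digested with pronase; IRGM detected by immunoblot.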

Structure (SMILES) | Activity [1] | Activity [2] | Activity [3] [%] | Activity [4] [%] | Activity [5] [%] | Activity [6] [%] | Activity [7] [%] | Activity [8] [%] | Activity [9] | Activity [21] [%] | Activity [22] [%] | Activity [23] [%] | Activity [24] [%] | other results
C=CCc1cc2c(cc1O)O[C@H](c1ccc(OC)c(OC)c1)[C@H]2C | Active | Active | 57.2 | 42.8 | 64.9 | 35.1 | 57.7 | 42.3 | Non-Toxic | 82.9 | 83.2 | 19.5 | 22.8 | Activity [10]: 1.09%; Activity [11]: 71.3%; Activity [12]: 88.7%; Activity [13]: 11.3%; Activity [14]: 98.5%; Activity [15]: 1.53%; Activity [16]: 82.5%; Activity [17]: 17.5%; Activity [18]: 0.53%; Activity [19]: 11.2%; Activity [20]: Active; Activity [25]: Active; Activity [26]: Active; Activity [27]: Active; Activity [28]: Dde; Activity [29]: Active; Activity [30]: Dde
C[C@]12CCC(=O)C=C1CC[C@@H]1[C@@H]2[C@@H](O)C[C@@]2(C)[C@H]1CC[C@]2(O)C(=O)CO | – | Active | – | – | – | – | – | – | – | – | – | – | – | –
COc1ccc(/C=C/COc2cccc(O)c2)cc1OC | – | Active | 74.9 | 25.1 | 76 | 24 | 74.1 | 25.9 | Non-Toxic | – | – | – | – | –
C=CCOc1cccc(OC/C=C/c2ccc(OC)c(OC)c2)c1 | Active | Active | 74.4 | 25.6 | 85.2 | 14.8 | 76.1 | 23.9 | Non-Toxic | – | – | – | – | –
C=CCC1=C[C@]2(OC)C(=CC1=O)O[C@H](c1ccc(OC)c(OC)c1)[C@H]2C | – | Active | 75.7 | 24.3 | 85.7 | 14.3 | 78.6 | 21.4 | Non-Toxic | – | – | – | – | –
C#CCCC1(CCOc2cc3c(cc2CC=C)[C@H](C)[C@@H](c2ccc(OC)c(OC)c2)O3)N=N1 | – | – | – | – | – | – | – | – | – | 81.8 | 82.6 | 28.9 | 26.6 | –

From ChEMBL document CHEMBL5108029, “SILAC-based chemoproteomics reveals a neoligan analogue as an anti-inflammatory agent targeting IRGM to ameliorate cytokine storm” (Eur J Med Chem, 2022)
